Columns and labels:
Format in all cases: functional
Homo sapiens [1] = species on record: Homo sapiens; test: Sensory evaluation was done for sweetness at a concentration of 250 p.p.m. against compound potency calculated on weight basis.
Outline: (§1)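 Sweetness tasted in solutions held near pH ~7, so carboxylic acids are ionized. Potency is reported two ways: on a weight basis (Pw) and on a molar basis (Pm).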

Homo sapiens [2] = species on record: Homo sapiens; test: Sensory evaluation was done for sweetness at a concentration of 250 p.p.m. against compound potency calculated on a molar basis.; outline: as §1
Homo sapiens [3] = species on record: Homo sapiens; test: Sensory evaluation was done at a concentration of 250 p.p.m. against other properties.
Outline: (§2)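 Aqueous sample solutions were tasted at about pH 7, so carboxylic acids were in ionized form.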

Homo sapiens [4] = species on record: Homo sapiens; test: Sensory evaluation was done at a concentration of 250 p.p.m. against property of bitterness.; outline: as §2
Homo sapiens [5] = species on record: Homo sapiens; test: Sensory evaluation was done for sweetness at a concentration of 250 p.p.m. against sample intensity relative to 10% sucrose.; outline: as §1
Homo sapiens [6] = species on record: Homo sapiens; test: Sensory evaluation was done at a concentration of 250 p.p.m. against property of sweetness.; outline: as §2
Homo sapiens [7] = species on record: Homo sapiens; test: Sensory evaluation was done for sweetness at a concentration of 100000 p.p.m. against compound potency calculated on weight basis.
Outline: (§3)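 Solutions were tasted at about pH 7. Sweetness potency was expressed two ways: Pw, calculated on a weight basis, and Pm, calculated on a molar basis.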

Homo sapiens [8] = species on record: Homo sapiens; test: Sensory evaluation was done for sweetness at a concentration of 100000 p.p.m. against compound potency calculated on a molar basis.; outline: as §3
Homo sapiens [9] = species on record: Homo sapiens; test: Sensory evaluation was done at a concentration of 100000 p.p.m. against other properties.; outline: as §2
Homo sapiens [10] = species on record: Homo sapiens; test: Sensory evaluation was done at a concentration of 100000 p.p.m. against property of bitterness.; outline: as §2
Homo sapiens [11] = species on record: Homo sapiens; test: Sensory evaluation was done at a concentration of 100000 p.p.m. against property of sweetness.; outline: as §2
Homo sapiens [12] = species on record: Homo sapiens; test: Sensory evaluation was done for sweetness at a concentration of 100000 p.p.m. against sample intensity relative to 10% sucrose.; outline: as §1

SMILES	Pw (Homo sapiens [1])	Pm (Homo sapiens [2])	Sensory evaluation (Homo sapiens [3])	Sensory evaluation (Homo sapiens [4])	Ip (Homo sapiens [5])	Sensory evaluation (Homo sapiens [6])	Pw (Homo sapiens [7])	Pm (Homo sapiens [8])	Sensory evaluation (Homo sapiens [9])	Sensory evaluation (Homo sapiens [10])	Sensory evaluation (Homo sapiens [11])	Ip (Homo sapiens [12])
COc1ccc(CCC(=O)c2c(O)cc(O[C@@H]3O[C@H](CO)[C@@H](O)[C@H](O)[C@H]3O[C@@H]3O[C@@H](C)[C@H](O)[C@@H](O)[C@H]3O)cc2O)cc1O [NEOHESPERIDIN DIHYDROCHALCONE]	480	860	16	3	1.2	81						
OC[C@H]1O[C@@](CO)(O[C@H]2O[C@H](CO)[C@@H](O)[C@H](O)[C@H]2O)[C@@H](O)[C@@H]1O [SUCROSE]							1	1	0	0	100	1
